Results reported in publication PMC2872922 (Journal of medicinal chemistry, 2010).

Key:
[1] = molecular target: K18 tau fragment bearing the P301L mutation (K18PL) (Homo sapiens, UniProt P10636, P618L); experiment: Heparin-induced tau K18PL fibrillization assay monitored by thioflavine-T; type: biochemical
[2] = Phase 2 study, 321 patients with mild or moderate AD; cited from earlier work
[3] = molecular target: tau40-promoted MT-polymerization (tubulin) (Homo sapiens, UniProt P10636); experiment: MT-assembly; type: biochemical; conditions: 50 μM compound, 30 μM tubulin, 20 μM tau40
tau40-promoted MT-polymerization (tubulin), sequence (P10636 1-441 isoform P10636-8): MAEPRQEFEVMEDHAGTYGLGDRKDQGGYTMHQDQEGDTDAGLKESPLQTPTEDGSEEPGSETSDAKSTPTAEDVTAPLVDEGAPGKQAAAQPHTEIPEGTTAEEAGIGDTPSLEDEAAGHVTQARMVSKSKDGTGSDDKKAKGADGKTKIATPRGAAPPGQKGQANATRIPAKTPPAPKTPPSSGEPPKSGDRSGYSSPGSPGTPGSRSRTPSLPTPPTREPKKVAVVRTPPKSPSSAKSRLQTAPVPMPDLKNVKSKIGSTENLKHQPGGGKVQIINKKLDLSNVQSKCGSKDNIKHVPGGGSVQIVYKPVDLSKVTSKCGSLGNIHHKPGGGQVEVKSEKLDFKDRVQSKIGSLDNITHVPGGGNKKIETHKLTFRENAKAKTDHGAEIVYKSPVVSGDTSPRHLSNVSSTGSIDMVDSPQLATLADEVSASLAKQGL
Procedure, shortened: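 Wild-type full-length human tau40 (2N4R) was preincubated with test compound for 120 min at room temperature in RAB (100 mM MES pH 6.9, 1 mM […], 0.5 mM MgSO4). Bovine brain tubulin and GTP were then added. Final concentrations were 30 μM tubulin, 20 μM tau, 50 μM compound and 2 mM GTP, with a DMSO control. Polymerisation was followed at 37 °C by A340 every minute for 45 min.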

[4] = Brain and plasma levels 1 h after i.p. administration; type: in vivo; conditions: female, B6C3F1, mouse, brain, ip, 5 mg/kg, Brain level, mice, 5 mg/kg i.p.
Procedure, shortened: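 Two-month-old female B6C3F1 mice, three per compound, given test compound 5 mg/kg i.p. and sampled at 1 h. Brain hemispheres were homogenised in 10 mM ammonium acetate pH 5.7 (1:2 w/v), and plasma was collected on EDTA. Samples were acetonitrile-extracted and quantified by LC-MS/MS (MRM, positive ESI) against spiked brain/plasma standards (4–4000 ng/mL) using a 1/x-weighted linear fit and triplicate injections.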

[5] = Brain and plasma levels after oral administration; type: in vivo; conditions: mice, oral gavage 5 mg/Kg
Procedure, shortened: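 Female B6C3F1 mice, two months old, were dosed with test compound at 5 mg/kg by oral gavage. Brain homogenate (10 mM ammonium acetate pH 5.7, 1:2 w/v) and EDTA plasma were extracted with acetonitrile. Levels were measured by LC-MS/MS with MRM detection, quantified from matrix-matched standard curves (4–4000 ng/mL) by 1/x-weighted linear regression on the mean of triplicate injections.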

K18 tau fragment bearing the P301L mutation (K18PL), sequence (P10636 561-689 P618L): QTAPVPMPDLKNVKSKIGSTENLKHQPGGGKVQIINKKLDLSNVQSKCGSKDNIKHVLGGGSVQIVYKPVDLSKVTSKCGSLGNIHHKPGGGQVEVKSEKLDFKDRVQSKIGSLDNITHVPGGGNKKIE

`CN(C)C(=O)c1nn(-c2ccc(Cl)cc2)c(=O)c2c(N)scc12` [Compound 17, 5-Amino-3-(4-chlorophenyl)-N,N-dimethyl-4-oxo-3,4-dihydrothieno[3,4-d]pyridazine-1-carboxamide] gave an IC50 [1] of 20.5 ± 13.6 µM.
In the case of `CN(C)c1ccc2nc3ccc(=[N+](C)C)cc-3sc2c1` [methylene blue], the “Cognitive decline compared to placebo” value [2] is given as “significant reduction in cognitive decline”.
In the case of `Nc1scc2c(C(=O)O)nn(-c3ccc(Cl)cc3)c(=O)c12` [Compound 11, 5-Amino-3-(4-chlorophenyl)-4-oxo-3,4-dihydrothieno[3,4-d]pyridazine-1-carboxylic acid], the IC50 [1] is reported as 5.4 ± 2.3 µM and the “Interference with the normal MT-stabilizing function of tau” value (from here on “Interference”) [3] is reported as “did not appear to interfere”.
In the case of `CC(C)NC(=O)c1nn(-c2ccc(Cl)cc2)c(=O)c2c(N)scc12` [Compound 15, 5-Amino-3-(4-chlorophenyl)-N-isopropyl-4-oxo-3,4-dihydrothieno[3,4-d]pyridazine-1-carboxamide], the IC50 [1] is reported as 5.9 ± 4.7 µM, the concentration at 1 h [4] is reported as greater than 800 ng/g and the “Brain concentration after oral administration” value [5] is reported as “significant concentrations”.
With `CC(C)OC(=O)c1nn(-c2ccc(Cl)cc2)c(=O)c2c(N)scc12` [Compound 10, Isopropyl 5-amino-3-(4-chlorophenyl)-4-oxo-3,4-dihydrothieno[3,4-d]pyridazine-1-carboxylate] the IC50 [1] was 1.6 ± 1.1 µM and the “Interference” value [3] was “did not appear to interfere”.
Compound `CCN(C)C(=O)c1nn(-c2ccc(Cl)cc2)c(=O)c2c(N)scc12` [Compound 18, 5-Amino-3-(4-chlorophenyl)-N-ethyl-N-methyl-4-oxo-3,4-dihydrothieno[3,4-d]pyridazine-1-carboxamide] has an IC50 [1] of 32 ± 4.1 µM.
In the case of `CCOC(=O)c1nn(-c2ccc(Cl)cc2)c(=O)c2c(N)scc12` [Compound 8, Ethyl 5-amino-3-(4-chlorophenyl)-4-oxo-3,4-dihydrothieno[3,4-d]pyridazine-1-carboxylate], the IC50 [1] is reported as 3.8 ± 1.6 µM and the “Interference” value [3] is reported as “did not appear to interfere”.
For `Nc1scc2c(C(=O)NC3CC3)nn(-c3ccc(Cl)cc3)c(=O)c12` [Compound 16, 5-Amino-3-(4-chlorophenyl)-N-cyclopropyl-4-oxo-3,4-dihydrothieno[3,4-d]pyridazine-1-carboxamide], the IC50 [1] was 8.1 ± 5.7 µM, the concentration at 1 h [4] was greater than 800 ng/g and the “Brain concentration after oral administration” value [5] was “significant concentrations”.
With `CC(C)NC(=O)c1nn(-c2ccc(Br)cc2)c(=O)c2c(N)scc12` [Compound 19, 5-Amino-3-(4-bromophenyl)-N-isopropyl-4-oxo-3,4-dihydrothieno[3,4-d]pyridazine-1-carboxamide] the IC50 [1] was 3.1 ± 0.6 µM.
`CNC(=O)c1nn(-c2ccc(Cl)cc2)c(=O)c2c(N)scc12` [Compound 13, 5-Amino-3-(4-chlorophenyl)-N-methyl-4-oxo-3,4-dihydrothieno[3,4-d]pyridazine-1-carboxamide] showed an IC50 [1] of 21.7 ± 16 µM.
Compound `CCNC(=O)c1nn(-c2ccc(Cl)cc2)c(=O)c2c(N)scc12` [Compound 14, 5-Amino-3-(4-chlorophenyl)-N-ethyl-4-oxo-3,4-dihydrothieno[3,4-d]pyridazine-1-carboxamide] has an IC50 [1] of 6.9 ± 3.4 µM and a concentration at 1 h [4] greater than 800 ng/g.
